Measurements from different studies.
Each line is one published result; the experiments were not run side by side.
NPSR1: Neuropeptide S receptor (NPSR1, Homo sapiens, UniProt Q6W5P4)
SLC6A2: Sodium-dependent noradrenaline transporter (SLC6A2, Homo sapiens, UniProt P23975)
NQO2: Ribosyldihydronicotinamide dehydrogenase [quinone] (NQO2, Homo sapiens, UniProt P16083)
CHRM5: Muscarinic acetylcholine receptor M5 (CHRM5, Homo sapiens, UniProt P08912)
MC4R: Melanocortin receptor 4 (MC4R, Homo sapiens, UniProt P32245)

SMILES | target | observed | mode | technique | endpoint | result
CCOC(=O)c1ccc(-n2cnc3c(c2=N)C(c2cccc(OC)c2)c2c(ccc4ccccc24)O3)cc1 (stereo not drawn) | NPSR1 | cAMP | antagonist | TR-FRET | IC50 | 15.4 µM
CNC(=O)[C@@]12C[C@@H]1[C@@H](n1cnc3c(NC4CC4c4ccccc4)nc(C#Cc4ccccc4)nc31)[C@H](O)[C@@H]2O (mixture of isomers) | SLC6A2 | ligand displacement |  | radioligand | Ki | 2.31 µM
Cc1cccc(Nc2ccccc2C(=O)O)c1C | NQO2 | enzyme activity | inhibitor | absorbance | Ki | > 500 µM
Nc1ncnc2c1ncn2[C@@H]1O[C@H](COP(=O)(O)OP(=O)(O)OP(=O)(O)O)[C@@H](O)[C@H]1O | dnaA (Escherichia coli, UniProt P03004, V303M) | binding |  |  | Kd | 0.08 µM
Cc1cc(Nc2cc3ncccc3c(N[C@@H]3C[C@H]4CC[C@@H](C3)N4CCC#N)n2)n[nH]1 | Dual specificity mitogen-activated protein kinase kinase 5 (MAP2K5, Homo sapiens, UniProt Q13163) | binding |  | competition with immobilised ligand | Kd | 0.065 µM
COc1cccc(C2c3c(ncn(-c4ccccc4Cl)c3=N)Oc3ccc4ccccc4c32)c1 (stereo not drawn) | NPSR1 | cAMP | antagonist | TR-FRET | IC50 | 12.2 µM
CC(C)(C)c1cc(CN(C(=O)CN(Cc2ccc(Cl)cc2)S(=O)(=O)c2c(F)c(F)c(F)c(F)c2F)c2ccc(C(=O)O)c(O)c2)cc(C(C)(C)C)c1 | Signal transducer and activator of transcription 1-alpha/beta (STAT1, Homo sapiens, UniProt P42224) | cell-free assay |  | FP | Ki | > 60 µM
CC[C@@H]1SC2(CCN(C)CC2)NC1=O | CHRM5 | calcium signal | agonist |  | EC50 | 1.08 µM
CC[C@H](C)[C@H](NC(=O)CN)C(=O)N[C@H](C(=O)N[C@@H](CC(N)=O)C(=O)N[C@H](C(=O)N[C@@H](CC(C)C)C(=O)N[C@@H](CCC(N)=O)C(=O)N[C@@H](CCCCN)C(=O)N[C@@H](Cc1ccc(O)cc1)C(=O)N[C@@H](Cc1ccc(O)cc1)C(=O)N[C@@H](CO)C(=O)N[C@@H](CCCNC(=N)N)C(=O)N[C@H](C(=O)N[C@@H](CCCNC(=N)N)C(=O)NCC(=O)NCC(=O)N[C@@H](CCCNC(=N)N)C(=O)N[C@H]1CSSC[C@@H](C(=O)N[C@@H](CO)C(=O)N[C@H](C(=O)N[C@@H](CCCNC(=N)N)C(=O)NCC(=O)N[C@@H](CCCNC(=N)N)C(=O)N[C@@H](CCCCN)C(=O)N[C@@H](CO)C(=O)N[C@@H](CO)C(=O)N[C@@H](CCCNC(=N)N)C(=O)N[C@@H](CCCNC(=N)N)C(=O)N[C@@H](CCCCN)C(=O)N[C@@H](CCCCN)C(N)=O)[C@@H](C)O)NC(=O)[C@H](CCCCN)NC(=O)CNC(=O)[C@H]([C@@H](C)CC)NC(=O)[C@H](CCC(N)=O)NC(=O)[C@H](CCC(=O)O)NC(=O)[C@H](CCC(=O)O)NC(=O)[C@H](CCCCN)NC(=O)[C@@H]2CCCN2C(=O)[C@H](CC(C)C)NC(=O)[C@H](CO)NC(=O)[C@H](CO)NC(=O)[C@H](CC(C)C)NC(=O)[C@H](C(C)C)NC(=O)[C@H](C)NC1=O)C(C)C)[C@@H](C)O)[C@@H](C)CC | MC4R | ligand displacement in cells |  |  | Ki | 0.567 µM
N=c1c2c(ncn1-c1ccccc1)Oc1ccc3ccccc3c1C2c1ccccc1 (stereo not drawn) | NPSR1 | calcium signal | antagonist |  | IC50 | 0.69 µM
Cc1cnc(-c2ccc(-c3ccc(NC(=O)Nc4c(F)cc(F)cc4F)cc3F)c3c2C(=O)NC3)[nH]1 | Tyrosine-protein kinase Fgr (FGR, Homo sapiens, UniProt P09769) | binding |  | competition with immobilised ligand | Kd | 0.083 µM
O=c1ccc2ccccc2o1 | Growth factor receptor-bound protein 2 (GRB2, Homo sapiens, UniProt P62993) | binding |  | fluorescence | Kd | 5.56 µM
COc1cccc(C2c3c(ncn(-c4ccncc4)c3=N)Oc3ccc4ccccc4c32)c1 (stereo not drawn) | NPSR1 | calcium signal | antagonist |  | IC50 | 4.38 µM
CCCCN1CCC(COC(=O)c2ccc(N)c(OCF)c2)CC1 | CHRM5 | cell-free assay |  | radioligand | Ki | > 10 µM
N=c1c2c(ncn1CCc1ccccc1)Oc1ccc3ccccc3c1C2c1ccccc1 (stereo not drawn) | NPSR1 | cAMP | antagonist | TR-FRET | IC50 | 4.87 µM
CCCC[C@H](NC(=O)[C@H](CO)NC(=O)[C@H](Cc1ccc(O)cc1)NC(=O)[C@H](CO)NC(C)=O)C(=O)N[C@@H](CCC(=O)O)C(=O)N[C@@H](Cc1c[nH]cn1)C(=O)N[C@@H](C)C(=O)N[C@@H](CCCNC(=N)N)C(=O)N[C@@H](Cc1c[nH]c2ccccc12)C(=O)NCC(=O)N[C@@H](CCCCN)C(=O)N1CCC[C@H]1C(=O)N[C@H](C(=O)NCC(=O)N[C@@H](CCCCN)C(=O)N[C@@H](CCCCN)C(=O)N[C@@H](CCCNC(=N)N)C(N)=O)C(C)C | MC4R | ligand displacement in cells |  | radioligand | Ki | > 1 µM
Nc1ncnc2c1ncn2[C@@H]1O[C@H](COP(=O)(O)OP(=O)(O)OP(=O)(O)OP(=O)(O)OP(=O)(O)OC[C@H]2O[C@@H](n3cnc4c(N)ncnc43)[C@H](O)[C@@H]2O)[C@@H](O)[C@H]1O | adk (Escherichia coli, UniProt P69441) | binding |  | ITC | Kd | 0.354 µM
COc1ccc(C2c3c(N)nc(Cc4ccccc4)nc3Oc3ccc4ccccc4c32)cc1OC (stereo not drawn) | NPSR1 | cAMP | antagonist | TR-FRET | IC50 | 77.2 µM
NC(=O)N1c2ccccc2C=Cc2ccccc21 | NQO2 | enzyme activity | inhibitor | absorbance | Ki | > 500 µM
COc1cccc(C2c3c(ncn(-c4cccc(C)c4)c3=N)Oc3ccc4ccccc4c32)c1 (stereo not drawn) | NPSR1 | cAMP | antagonist | TR-FRET | IC50 | 12.2 µM
Cc1c(S(=O)(=O)O)oc2c1C(=O)C(=O)c1c-2ccc2c1CCCC2(C)C | Cholinesterase (BCHE, Homo sapiens, UniProt P06276) | enzyme activity | inhibitor |  | Ki | > 100 µM
O[C@@H]1[C@H](O)[C@@H]2C[C@@H]2[C@H]1n1cnc2c(NCC(c3ccccc3)c3ccccc3)nc(C#Cc3ccccc3)nc21 | SLC6A2 | ligand displacement |  | radioligand | Ki | 5.78 µM
COc1cccc(C2c3c(ncn(-c4ccc(NC(C)=O)cc4)c3=N)Oc3ccc4ccccc4c32)c1 (stereo not drawn) | NPSR1 | cAMP | antagonist | TR-FRET | IC50 | 19.4 µM
O=C(O)Cc1ccccc1Nc1c(Cl)cccc1Cl | NQO2 | enzyme activity | inhibitor | absorbance | Ki | > 1000 µM
